Tests used:
[1] = biological target: Sigma non-opioid intracellular receptor 1 (Rattus norvegicus, UniProt Q9R0C9); experiment: Displacement of (+)-[3H]pentazocine from sigma 1 receptor in rat brain membranes by competitive binding assay; type: cell membranes
In short: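 Sigma-1 competition binding used rat brain membranes as receptor material with (+)-[3H]pentazocine as radioligand. Ki was derived by Cheng–Prusoff from at least three independent experiments, each in triplicate, and is reported as mean ± SD.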

[2] = Displacement of [3H]ditolylguanidine from sigma 2 receptor in rat liver membrane by competitive binding assay; type: cell membranes
In short: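 Sigma-2 competition binding used rat liver membranes with [3H]ditolylguanidine as radioligand. 10 µM dextrallorphan was present to mask sigma-1 sites. Ki was derived by Cheng–Prusoff from at least three independent experiments, each in triplicate, and is reported as mean ± SD.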

[3] = biological target: 3-beta-hydroxysteroid-Delta(8),Delta(7)-isomerase (Homo sapiens, UniProt Q15125); experiment: Binding affinity to emopamil binding protein
Chain of 3-beta-hydroxysteroid-Delta(8),Delta(7)-isomerase (Q15125 whole entry): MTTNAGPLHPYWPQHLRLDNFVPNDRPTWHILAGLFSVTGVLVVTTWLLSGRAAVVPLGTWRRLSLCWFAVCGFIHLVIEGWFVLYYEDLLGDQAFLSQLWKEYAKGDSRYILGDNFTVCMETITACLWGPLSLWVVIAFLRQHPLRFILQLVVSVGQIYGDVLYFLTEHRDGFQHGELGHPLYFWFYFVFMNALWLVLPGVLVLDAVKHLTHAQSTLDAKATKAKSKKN

Chain of Sigma non-opioid intracellular receptor 1 (Q9R0C9 whole entry): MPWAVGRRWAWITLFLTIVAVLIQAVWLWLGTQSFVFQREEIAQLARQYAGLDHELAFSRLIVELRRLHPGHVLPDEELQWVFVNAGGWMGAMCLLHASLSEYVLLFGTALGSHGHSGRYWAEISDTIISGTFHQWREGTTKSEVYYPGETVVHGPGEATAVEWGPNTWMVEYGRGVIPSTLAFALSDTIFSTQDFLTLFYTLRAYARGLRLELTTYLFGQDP

| Compound | Ki [1] [nM] | Ki [2] [nM] | Ki [3] [nM] |
| --- | --- | --- | --- |
| O=[N+]([O-])c1ccc(CN2CCN(Cc3ccc4c(c3)OCO4)CC2)cc1 | 0.43 | 40.5 |  |
| Ic1ccc(CN2CCN(Cc3ccc4c(c3)OCO4)CC2)cc1 | 0.8 | 61.1 |  |
| COc1cc(CCN2CCN(CCCc3ccccc3)CC2)ccc1O[11CH3] |  |  | 1.72 |
